In ChEMBL document CHEMBL1153046, “Synthesis and antitumor activity of substituted triazolo[4,3-a]pyrimidin-6-sulfonamide with an incorporated thiazolidinone moiety” (2009):

Experiments:
Format in all cases: functional
[1] = system: OVCAR-5; assay: Growth inhibition of human OVCAR5 cells after 48 hrs by sulforhodamine B assay; details: OVCAR-5, 48 h
Summary of the method: (§1)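 NCI 60-cell-line panel. Cells are grown in RPMI1640 with 5% fetal calf serum and 2 mM L-glutamine, seeded at a density set by growth characteristics, and preincubated 24 h. Compound is tested at a minimum of five concentrations at 10-fold dilution, with 48 h continuous exposure. Viability is read by sulforhodamine B protein assay. GI50, TGI and LC50 come from dose-response curves.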

[2] = system: MOLT-4; assay: Growth inhibition of human MOLT4 cells after 48 hrs by sulforhodamine B assay; details: MOLT-4, 48 h; summary of the method: as §1
[3] = system: CCRF-CEM; assay: Growth inhibition of human CCRF-CEM cells after 48 hrs by sulforhodamine B assay; summary of the method: as §1
[4] = system: HCC 2998; assay: Growth inhibition of human HCC2998 cells after 48 hrs by sulforhodamine B assay; details: HCC 2998, 48 h; summary of the method: as §1
[5] = system: SF-268; assay: Antiproliferative activity against human SF268 cells assessed as cell growth at 100 uM after 48 hrs by alamar blue assay; details: SF-268, 48 h, read-out: Activity
Summary of the method: (§2)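 NCI three-cell-line primary screen. Cells are seeded and preincubated in microtiter plates. Compound is added at a single 10^-4 M concentration and cultures are incubated 48 h. The end-point is read with alamar blue. Results are given as percent growth relative to untreated control cells.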

[6] = system: SNB-19; assay: Growth inhibition of human SNB19 cells after 48 hrs by sulforhodamine B assay; details: SNB-19, 48 h
Summary of the method: (§3)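 NCI 60-cell-line panel (nine cancer types), with cells grown in RPMI1640 plus 5% fetal calf serum and 2 mM L-glutamine. Cells are seeded at a density that depends on the line and preincubated 24 h. Compounds are then applied at a minimum of five 10-fold dilutions over a 5-log range with 48 h continuous exposure. Viability is read by SRB protein assay, and GI50 is derived from dose-response curves in units of 10^-5 M.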

[7] = system: NCI-H460; assay: Growth inhibition of human NCI-H460 cells after 48 hrs by sulforhodamine B assay; details: NCI-H460, 48 h; summary of the method: as §1
[8] = system: NCI-H522; assay: Growth inhibition of human NCI-H522 cells after 48 hrs by sulforhodamine B assay; details: NCI-H522, 48 h; summary of the method: as §1
[9] = system: CAKI-1; assay: Growth inhibition of human Caki1 cells after 48 hrs by sulforhodamine B assay; details: CAKI-1, 48 h; summary of the method: as §1
[10] = system: MDA-MB-435; assay: Growth inhibition of human MDA-MB-435 cells after 48 hrs by sulforhodamine B assay; details: MDA-MB-435, 48 h; summary of the method: as §1
[11] = system: SF-539; assay: Growth inhibition of human SF539 cells after 48 hrs by sulforhodamine B assay; details: SF-539, 48 h; summary of the method: as §1
[12] = system: BT-549; assay: Growth inhibition of human BT549 cells after 48 hrs by sulforhodamine B assay; details: BT-549, 48 h; summary of the method: as §1
[13] = system: PC-3; assay: Growth inhibition of human PC3 cells after 48 hrs by sulforhodamine B assay; details: PC-3, 48 h; summary of the method: as §1
[14] = system: TK-10; assay: Growth inhibition of human TK10 cells after 48 hrs by sulforhodamine B assay; details: TK-10, 48 h; summary of the method: as §3
[15] = system: 786-0; assay: Growth inhibition of human 786-0 cells after 48 hrs by sulforhodamine B assay; details: 786-0, 48 h; summary of the method: as §1
[16] = system: OVCAR-3; assay: Growth inhibition of human OVCAR-3 cells after 48 hrs by sulforhodamine B assay; details: OVCAR-3, 48 h; summary of the method: as §1
[17] = system: OVCAR-4; assay: Growth inhibition of human OVCAR4 cells after 48 hrs by sulforhodamine B assay; details: OVCAR-4, 48 h; summary of the method: as §1
[18] = system: DU-145; assay: Growth inhibition of human DU145 cells after 48 hrs by sulforhodamine B assay; details: DU-145, 48 h; summary of the method: as §1
[19] = system: SK-MEL-28; assay: Growth inhibition of human SK-MEL-28 cells after 48 hrs by sulforhodamine B assay; details: SK-MEL-28, 48 h; summary of the method: as §1
[20] = system: HT-29; assay: Growth inhibition of human HT-29 cells after 48 hrs by sulforhodamine B assay; details: HT-29, 48 h; summary of the method: as §1
[21] = system: COLO 205; assay: Growth inhibition of human COLO205 cells after 48 hrs by sulforhodamine B assay; details: COLO 205, 48 h; summary of the method: as §1
[22] = system: A498; assay: Growth inhibition of human A498 cells after 48 hrs by sulforhodamine B assay; details: A498, 48 h; summary of the method: as §1
[23] = system: NCI-H23; assay: Growth inhibition of human NCI-H23 cells after 48 hrs by sulforhodamine B assay; details: NCI-H23, 48 h; summary of the method: as §1
[24] = system: NCI-H322M; assay: Growth inhibition of human NCI-H322M cells after 48 hrs by sulforhodamine B assay; summary of the method: as §1
[25] = system: SR; assay: Growth inhibition of human SR cells after 48 hrs by sulforhodamine B assay; summary of the method: as §3
[26] = system: A549; assay: Growth inhibition of human A549 cells after 48 hrs by sulforhodamine B assay; details: A549, 48 h; summary of the method: as §1
[27] = system: MCF7; assay: Growth inhibition of human MCF7 cells after 48 hrs by sulforhodamine B assay; details: MCF7, 48 h; summary of the method: as §1
[28] = system: KM12; assay: Growth inhibition of human KM12 cells after 48 hrs by sulforhodamine B assay; details: KM12, 48 h; summary of the method: as §1
[29] = system: NCI-H460; assay: Antiproliferative activity against human NCI-H460 cells assessed as cell growth at 100 uM after 48 hrs by alamar blue assay; details: NCI-H460, 48 h, read-out: Activity; summary of the method: as §2
[30] = Growth inhibition of human […] cells after 48 hrs by sulforhodamine B assay; summary of the method: as §1
[31] = system: UACC-257; assay: Growth inhibition of human UACC257 cells after 48 hrs by sulforhodamine B assay; details: UACC-257, 48 h; summary of the method: as §3
[32] = read-out: LC50 (the source's name)

SMILES: COc1ccc(/C=N/c2nc3[nH]nc(C)n3c(=O)c2S(=O)(=O)NN2C(=O)C(CN3CCOCC3)SC2c2cccs2)cc1 (stereo not drawn)
- GI50 [1]: 43.4 µM
- LC50 (concentration causing 50% net cell kill) [1]: > 100 µM
- TGI [1]: > 100 µM
- GI50 [2]: 4.08 µM
- TGI [2]: 40.6 µM
- CC50 [2, 32]: > 100 µM
- GI50 [3]: 6.27 µM
- TGI [3]: > 100 µM
- GI50 [4]: 3.96 µM
- LC50 [4]: 64.8 µM
- TGI [4]: 31.3 µM
- growth at 100 µM [5]: 56%
- GI50 [6]: 34.5 µM
- TGI [6]: > 100 µM
- GI50 [7]: 5.32 µM
- TGI [7]: > 100 µM
- GI50 [8]: 4.35 µM
- TGI [8]: 27.3 µM
- GI50 [9]: 12.1 µM
- LC50 (50% lethal concentration) [9]: > 100 µM
- TGI [9]: > 100 µM
- GI50 [10]: 3.26 µM
- TGI [10]: 36 µM
- GI50 [11]: 7.24 µM
- LC50 [11]: > 100 µM
- TGI [11]: 30.4 µM
- GI50 [12]: 18 µM
- TGI [12]: > 100 µM
- GI50 [13]: 3.92 µM
- LC50 (concentration killing 50% of cells) [13]: > 100 µM
- TGI [13]: 95.8 µM
- GI50 [14]: 20.8 µM
- LC50 [14]: > 100 µM
- TGI [14]: 92 µM
- GI50 [15]: 5.82 µM
- TGI [15]: > 100 µM
- CC50 [15, 32]: > 100 µM
- GI50 [16]: 3.6 µM
- LC50 (concentration killing 50% of cells) [16]: > 100 µM
- TGI [16]: > 100 µM
- GI50 [17]: > 100 µM
- LC50 [17]: > 100 µM
- TGI [17]: > 100 µM
- GI50 [18]: 16 µM
- LC50 (concentration giving 50% net cell kill) [18]: > 100 µM
- TGI [18]: > 100 µM
- GI50 [19]: 82.1 µM
- TGI [19]: > 100 µM
- GI50 [20]: 19.4 µM
- GI50 [21]: 14.9 µM
- TGI [21]: 12.8 µM
- GI50 [22]: 2.67 µM
- LC50 (concentration giving 50% net cell kill) [22]: > 100 µM
- TGI [22]: 15.5 µM
- GI50 [23]: 44.5 µM
- TGI [23]: > 100 µM
- GI50 [24]: 56.9 µM
- TGI [24]: > 100 µM
- GI50 [25]: 1.1 µM
- LC50 (concentration killing 50% of cells) [25]: 9.2 µM
- TGI [25]: 3.2 µM
- GI50 [26]: 19.1 µM
- TGI [26]: > 100 µM
- GI50 [27]: 3.18 µM
- TGI [27]: > 100 µM
- GI50 [28]: 4.06 µM
- growth at 100 µM [29]: 13%
- GI50 [30]: 3.86 µM
- TGI [30]: 26.2 µM
- CC50 [30, 32]: > 100 µM
- GI50 [31]: 6.77 µM
- LC50 [31]: > 100 µM
- TGI [31]: > 100 µM
